Experimental data reported in ChEMBL document CHEMBL3272128, “Antileukemic activity of derivatives of 1-phenyl-2,5-dimethyl-3,4-bis(hydroxymethyl)pyrrole bis(N-methylcarbamate)” (J Med Chem, 1977).

Key:
P388 [1] = test: Antileukemic activity against mouse P388 cells allografted in male CDF1 mouse assessed as tumor growth inhibition at 50 mg/kg, ip using hydroxypropylcellulose suspension total 9 daily doses started 24 hrs after tumor inoculation; format: functional; conditions: route intraperitoneal
Method in brief: (§1)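 Male CDF1 mice received P388 ascitic fluid ip, then ip doses in Flucel (hydroxypropylcellulose) suspension, nine daily, beginning 24 h after inoculation. Efficacy was median survival time as % T/C; values > 125 were considered significant.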

Mus musculus [2] = test: Toxicity in male CDF1 mouse allografted with mouse P388 cells assessed as survivors on day 5 at 12.5 mg/kg, ip using hydroxypropylcellulose suspension; format: organism-based; parameters: dose 12.5 mg/kg, route intraperitoneal; conditions: in vivo
Method in brief: (§2)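 Male CDF1 mice received an ip inoculation of P388 leukemia ascitic fluid. Dosing was ip in a hydroxypropylcellulose (Flucel) suspension, once daily for nine days, beginning 24 h after tumor implantation. Toxicity was scored as survivors recorded on the fifth day.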

P388 [3] = test: Antileukemic activity against mouse P388 cells allografted in male CDF1 mouse assessed as change in body weight at 12.5 mg/kg, ip using hydroxypropylcellulose suspension total 9 daily doses started 24 hrs after tumor inoculation; format: functional; conditions: route intraperitoneal
Method in brief: (§3)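 Male CDF1 mice were inoculated ip with P388 ascitic fluid. Compound was given ip as a Flucel (hydroxypropylcellulose) suspension, nine daily doses from 24 h after inoculation. Animal weight difference (T − C, g) was recorded on the fifth day.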

Mus musculus [4] = test: Toxicity in male CDF1 mouse allografted with mouse P388 cells assessed as survivors on day 5 at 25 mg/kg, ip using hydroxypropylcellulose suspension; format: organism-based; parameters: dose 25 mg/kg, route intraperitoneal; conditions: in vivo; method in brief: as §2
P388 [5] = test: Antileukemic activity against mouse P388 cells allografted in male CDF1 mouse assessed as tumor growth inhibition at 12.5 mg/kg, ip using hydroxypropylcellulose suspension total 9 daily doses started 24 hrs after tumor inoculation; format: functional; conditions: route intraperitoneal; method in brief: as §1
P388 [6] = test: Antileukemic activity against mouse P388 cells allografted in male CDF1 mouse assessed as tumor growth inhibition at 25 mg/kg, ip using hydroxypropylcellulose suspension total 9 daily doses started 24 hrs after tumor inoculation; format: functional; conditions: route intraperitoneal; method in brief: as §1
P388 [7] = test: Antileukemic activity against mouse P388 cells allografted in male CDF1 mouse assessed as change in body weight at 25 mg/kg, ip using hydroxypropylcellulose suspension total 9 daily doses started 24 hrs after tumor inoculation; format: functional; conditions: route intraperitoneal; method in brief: as §3
P388 [8] = test: Antileukemic activity against mouse P388 cells allografted in male CDF1 mouse assessed as change in body weight at 50 mg/kg, ip using hydroxypropylcellulose suspension total 9 daily doses started 24 hrs after tumor inoculation; format: functional; conditions: route intraperitoneal; method in brief: as §3
Mus musculus [9] = test: Toxicity in female CDF1 mouse allografted with mouse P388 cells assessed as survivors on day 5 at 25 mg/kg, ip using hydroxypropylcellulose suspension; format: organism-based; parameters: dose 25 mg/kg, route intraperitoneal; conditions: in vivo
Method in brief: (§4)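 Female CDF1 mice were inoculated ip with P388 leukemia ascitic fluid. Test agent was suspended in hydroxypropylcellulose (Flucel) and given ip as nine daily doses, starting 24 h after tumor inoculation. Survivors were counted on day 5 as the toxicity read-out.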

P388 [10] = test: Antileukemic activity against mouse P388 cells allografted in female CDF1 mouse assessed as change in body weight at 25 mg/kg, ip using hydroxypropylcellulose suspension total 9 daily doses started 24 hrs after tumor inoculation; format: functional; conditions: route intraperitoneal
Method in brief: (§5)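 Female CDF1 mice got P388 ascitic fluid ip. Test agent was given ip as a Flucel (hydroxypropylcellulose) suspension, nine daily doses starting 24 h after tumor inoculation. Read-out was the treated minus control animal weight difference (T − C, g), recorded on day 5.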

P388 [11] = test: Antileukemic activity against mouse P388 cells allografted in female CDF1 mouse assessed as tumor growth inhibition at 100 mg/kg, ip using hydroxypropylcellulose suspension total 9 daily doses started 24 hrs after tumor inoculation; format: functional; conditions: route intraperitoneal
Method in brief: (§6)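 P388 ascitic fluid was inoculated ip into female CDF1 mice. Dosing was ip in a Flucel (hydroxypropylcellulose) suspension, given daily for nine doses beginning 24 h post-inoculation. Activity was median survival time expressed as % T/C, with % T/C > 125 taken as significant.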

P388 [12] = test: Antileukemic activity against mouse P388 cells allografted in female CDF1 mouse assessed as tumor growth inhibition at 200 mg/kg, ip using hydroxypropylcellulose suspension total 9 daily doses started 24 hrs after tumor inoculation; format: functional; conditions: route intraperitoneal; method in brief: as §6
P388 [13] = test: Antileukemic activity against mouse P388 cells allografted in female CDF1 mouse assessed as change in body weight at 200 mg/kg, ip using hydroxypropylcellulose suspension total 9 daily doses started 24 hrs after tumor inoculation; format: functional; conditions: route intraperitoneal; method in brief: as §5
Mus musculus [14] = test: Toxicity in female CDF1 mouse allografted with mouse P388 cells assessed as survivors on day 5 at 50 mg/kg, ip using hydroxypropylcellulose suspension; format: organism-based; parameters: dose 50 mg/kg, route intraperitoneal; conditions: in vivo; method in brief: as §4
P388 [15] = test: Antileukemic activity against mouse P388 cells allografted in female CDF1 mouse assessed as tumor growth inhibition at 50 mg/kg, ip using hydroxypropylcellulose suspension total 9 daily doses started 24 hrs after tumor inoculation; format: functional; conditions: route intraperitoneal; method in brief: as §6
P388 [16] = test: Antileukemic activity against mouse P388 cells allografted in female CDF1 mouse assessed as change in body weight at 100 mg/kg, ip using hydroxypropylcellulose suspension total 9 daily doses started 24 hrs after tumor inoculation; format: functional; conditions: route intraperitoneal; method in brief: as §5
P388 [17] = test: Antileukemic activity against mouse P388 cells allografted in female CDF1 mouse assessed as change in body weight at 50 mg/kg, ip using hydroxypropylcellulose suspension total 9 daily doses started 24 hrs after tumor inoculation; format: functional; conditions: route intraperitoneal; method in brief: as §5
P388 [18] = test: Antileukemic activity against mouse P388 cells allografted in female CDF1 mouse assessed as tumor growth inhibition at 25 mg/kg, ip using hydroxypropylcellulose suspension total 9 daily doses started 24 hrs after tumor inoculation; format: functional; conditions: route intraperitoneal; method in brief: as §6
Mus musculus [19] = test: Toxicity in female CDF1 mouse allografted with mouse P388 cells assessed as survivors on day 5 at 200 mg/kg, ip using hydroxypropylcellulose suspension; format: organism-based; parameters: dose 200 mg/kg, route intraperitoneal; conditions: in vivo; method in brief: as §4
P388 [20] = test: Antileukemic activity against mouse P388 cells allografted in female CDF1 mouse assessed as change in body weight at 6.25 mg/kg, ip using hydroxypropylcellulose suspension total 9 daily doses started 24 hrs after tumor inoculation; format: functional; conditions: route intraperitoneal; method in brief: as §5
Mus musculus [21] = test: Toxicity in male CDF1 mouse allografted with mouse P388 cells assessed as survivors on day 5 at 12.5 mg/kg, ip using saline as vehicle; format: organism-based; parameters: dose 12.5 mg/kg, route intraperitoneal; conditions: in vivo
Method in brief: (§7)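 P388 leukemia ascitic fluid was implanted ip into male CDF1 mice. Compound was given ip in saline vehicle as nine daily doses, starting 24 h post-inoculation. Survivor counts were taken on day 5.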

P388 [22] = test: Antileukemic activity against mouse P388 cells allografted in male CDF1 mouse assessed as tumor growth inhibition at 50 mg/kg, ip using saline as vehicle total 9 daily doses started 24 hrs after tumor inoculation; format: functional; conditions: route intraperitoneal
Method in brief: (§8)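 P388 ascitic fluid was given ip to male CDF1 mice. Treatment was ip in saline, nine daily doses from 24 h post-inoculation. Median survival time was expressed as % T/C, and % T/C > 125 was considered significant.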

P388 [23] = test: Antileukemic activity against mouse P388 cells allografted in male CDF1 mouse assessed as tumor growth inhibition at 12.5 mg/kg, ip using saline as vehicle total 9 daily doses started 24 hrs after tumor inoculation; format: functional; conditions: route intraperitoneal; method in brief: as §8
P388 [24] = test: Antileukemic activity against mouse P388 cells allografted in male CDF1 mouse assessed as change in body weight at 12.5 mg/kg, ip using saline as vehicle total 9 daily doses started 24 hrs after tumor inoculation; format: functional; conditions: route intraperitoneal
Method in brief: (§9)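 In male CDF1 mice bearing ip-inoculated P388 ascitic fluid, drug was given ip in saline vehicle, once daily for nine doses starting 24 h after inoculation. Body weight difference, treated minus control (g), was recorded on day 5.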

P388 [25] = test: Antileukemic activity against mouse P388 cells allografted in male CDF1 mouse assessed as change in body weight at 50 mg/kg, ip using saline as vehicle total 9 daily doses started 24 hrs after tumor inoculation; format: functional; conditions: route intraperitoneal; method in brief: as §9
Mus musculus [26] = test: Toxicity in male CDF1 mouse allografted with mouse P388 cells assessed as survivors on day 5 at 25 mg/kg, ip using saline as vehicle; format: organism-based; parameters: dose 25 mg/kg, route intraperitoneal; conditions: in vivo; method in brief: as §7
P388 [27] = test: Antileukemic activity against mouse P388 cells allografted in male CDF1 mouse assessed as change in body weight at 25 mg/kg, ip using saline as vehicle total 9 daily doses started 24 hrs after tumor inoculation; format: functional; conditions: route intraperitoneal; method in brief: as §9
P388 [28] = test: Antileukemic activity against mouse P388 cells allografted in male CDF1 mouse assessed as tumor growth inhibition at 25 mg/kg, ip using saline as vehicle total 9 daily doses started 24 hrs after tumor inoculation; format: functional; conditions: route intraperitoneal; method in brief: as §8
Mus musculus [29] = test: Toxicity in male CDF1 mouse allografted with mouse P388 cells assessed as survivors on day 5 at 50 mg/kg, ip using hydroxypropylcellulose suspension; format: organism-based; parameters: dose 50 mg/kg, route intraperitoneal; conditions: in vivo; method in brief: as §2
Mus musculus [30] = test: Toxicity in male CDF1 mouse allografted with mouse P388 cells assessed as survivors on day 5 at 50 mg/kg, ip using saline as vehicle; format: organism-based; parameters: dose 50 mg/kg, route intraperitoneal; conditions: in vivo; method in brief: as §7

Structure (SMILES)	T/C (P388 [1])	Activity (Mus musculus [2])	Activity (P388 [3])	Activity (Mus musculus [4])	T/C (P388 [5])	T/C (P388 [6])	Activity (P388 [7])	Activity (P388 [8])	other results
CCCCc1ccc(-n2c(C)c(COC(=O)NC)c(COC(=O)NC)c2C)cc1	65%	Non-toxic	-3.1 g	Non-toxic	190%	152%	-4.1 g	-4.9 g	
CCOc1ccc(-n2c(C)c(COC(=O)NC)c(COC(=O)NC)c2C)cc1	90%	Non-toxic	-3 g	Non-toxic	152%	150%	-3.4 g	-3.8 g	
CNC(=O)OCc1c(COC(=O)NC)c(C)n(-c2ccccc2)c1C			-1.3 g	Non-toxic	145%	148%	-1.7 g		Activity (Mus musculus [9]): Non-toxic; Activity (P388 [10]): -1.6 g; T/C (P388 [11]): <50%; T/C (P388 [12]): <50%; Activity (P388 [13]): -1.5 g; Activity (Mus musculus [14]): Non-toxic; T/C (P388 [15]): <50%; Activity (P388 [16]): -2.1 g; Activity (P388 [17]): -2 g; T/C (P388 [18]): 127%; Activity (Mus musculus [19]): Toxic; Activity (P388 [20]): -2.1 g
CNC(=O)OCc1c(COC(=O)NC)c(C)n(-c2ccc(Cl)cc2)c1C									Activity (Mus musculus [21]): Non-toxic; T/C (P388 [22]): 80%; T/C (P388 [23]): 145%; Activity (P388 [24]): -1.3 g; Activity (P388 [25]): -2.9 g; Activity (Mus musculus [26]): Non-toxic; Activity (P388 [27]): -3.8 g; T/C (P388 [28]): 142%
CNC(=O)OCc1c(COC(=O)NC)c(C)n(-c2ccc(C)cc2)c1C	133%	Non-toxic	-2.5 g	Non-toxic	142%	136%	-2.3 g	-2.6 g	Activity (Mus musculus [29]): Non-toxic
COc1ccc(-n2c(C)c(COC(C)=O)c(COC(C)=O)c2C)cc1	75%	Non-toxic	-1.6 g	Non-toxic	157%	95%	-3.8 g	-3.2 g	
CNC(=O)OCc1c(COC(=O)NC)c(C)n(-c2ccc3c(c2)OCO3)c1C	<50%	Non-toxic	-1.1 g	Non-toxic	132%	146%	-1.6 g	-3.4 g	
CNC(=O)OCc1c(COC(=O)NC)c(C)n(-c2ccc(F)cc2)c1C	133%	Non-toxic	-2.6 g	Non-toxic	142%	155%	-2.1 g	-2.6 g	Activity (Mus musculus [29]): Non-toxic
CNC(=O)OCc1c(COC(=O)NC)c(C)n(-c2ccc(Br)cc2)c1C	88%	Non-toxic	-2 g	Non-toxic	152%	142%	-3.9 g	-4.9 g	
CNC(=O)OCc1c(COC(=O)NC)c(C)n(-c2ccc(Cl)c(Cl)c2)c1C									Activity (Mus musculus [30]): Non-toxic; Activity (Mus musculus [21]): Non-toxic; T/C (P388 [22]): 84%; T/C (P388 [23]): 160%; Activity (P388 [24]): -1.5 g; Activity (P388 [25]): -2.6 g; Activity (Mus musculus [26]): Non-toxic; Activity (P388 [27]): -2.9 g; T/C (P388 [28]): 148%
CNC(=O)OCc1c(COC(=O)NC)c(C)n(-c2ccc(OC)cc2)c1C	171%	Non-toxic	-2.6 g	Non-toxic	152%	142%	-2.4 g	-0.5 g	Activity (Mus musculus [29]): Non-toxic
